# High-throughput results deposited in PubChem BioAssay by The Scripps Research Institute Molecular Screening Center.
# Fam108B counter: mouse Fam108B serine hydrolase inhibitors, primary screen, counter-screen for RBBP9 inhibitor project, biochemical, fluorescence polarization; inhibition, % at 9.51 µM; recombinant Fam108B, FP-Rh probe fluorescence polarization; hit rate 0.33% among 300,000;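 active = inhibition above the screen mean inhibition plus 3 SD, computed separately per campaign, cut at about 18% in these data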;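 note: inhibitors lower polarization as less probe binds the enzyme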
# PME-1 inh: PME-1 inhibitors via competitive probe labeling, primary screen, biochemical, fluorescence polarization, FP-Rh probe, HTS. AID 2130, 2009. recombinant PME-1. hit rate 0.53% among 320,000. inhibition, % at 5.9 µM;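 active = inhibition above the campaign mean of all compounds plus 3 SD, cut at about 26% in these data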;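 note: competitive labeling of PME-1 active site by serine hydrolase directed probe; inhibitors block probe labeling so polarization falls and inhibition rises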
# PAD4 FP inh: human PAD4 inhibitors, primary screen, biochemical, fluorescence polarization, 1536-well format; inhibition, % at 6.36 µM; Protein-arginine deiminase type-4 (Homo sapiens), Q9UM07; recombinant PAD4, RCA probe fluorescence polarization; hit rate 0.41% among 330,000;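 active = percent inhibition above a cutoff equal to the mean of all tested compounds plus 3 SD, cut at about 15% in these data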
# RBBP9 inh: human RBBP9 inhibitors, primary screen, biochemical, fluorescence polarization, FP-Rh probe, HTS; recombinant RBBP9; hit rate 0.2% among 220,000; AID 1515, 2009; inhibition, % at 7.94 µM;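 active = inhibition above the campaign mean of all tested compounds plus 3 SD, cut at about 14% in these data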
# Target sequence (O75884 whole entry, looked up): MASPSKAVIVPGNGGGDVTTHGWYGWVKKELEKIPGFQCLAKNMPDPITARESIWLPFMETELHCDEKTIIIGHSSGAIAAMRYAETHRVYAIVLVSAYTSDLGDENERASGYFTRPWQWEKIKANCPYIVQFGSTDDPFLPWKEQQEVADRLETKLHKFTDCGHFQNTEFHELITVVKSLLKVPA
#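 Measured by: FP readout at 525/598 nm; material: recombinant human RBBP9; also added: Serine-hydrolase probe FP-Rh, 375 nM pre-mixing; medium: Tris buffer pH 8.0, NaCl, Pluronic; replication: one well per compound; doses: one concentration, 7.94 µM nominal, 0.794% DMSO; timing: preincubation 30 min plus labeling 45 min at 25 °C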
# PRMT1 FP inh: PRMT1 methyltransferase inhibitors, primary screen, biochemical, fluorescence polarization; inhibition, % at 2.79 µM; Protein arginine N-methyltransferase 1 (Homo sapiens), Q99873; AID 652257, 2013; recombinant PRMT1, activity-based probe fluorescence polarization; hit rate 1.3% among 370,000;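 active = inhibition above about 21% made by adding two undisclosed values, limit read from the data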
# GSTO1 inh: inhibitors of recombinant GSTO1, primary screen, counter-screen for RBBP9 inhibitor project, biochemical, fluorescence polarization | inhibition, % at 5.96 µM | activity-based probe fluorescence polarization | AID 1974, 2009 | hit rate 1.1% among 300,000;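 active = inhibition above the campaign mean inhibition plus 3 SD, cut at about 35% in these data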
# Target sequence (P78417 whole entry, looked up): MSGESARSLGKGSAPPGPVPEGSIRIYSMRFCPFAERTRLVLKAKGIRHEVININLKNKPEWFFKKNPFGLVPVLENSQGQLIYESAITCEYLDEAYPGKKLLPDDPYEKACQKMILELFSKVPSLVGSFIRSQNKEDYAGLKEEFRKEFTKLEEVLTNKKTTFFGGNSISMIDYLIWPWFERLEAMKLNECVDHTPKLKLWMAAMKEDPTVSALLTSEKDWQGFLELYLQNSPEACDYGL
# PAD4 FP conf: human PAD4 inhibitors, confirmation, biochemical, fluorescence polarization. shares compounds with PAD4 FP inh. recombinant PAD4, RCA probe fluorescence polarization. inhibition, % at 6.36 µM. hit rate 28% among 1,200;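 active = mean inhibition across replicates above the hit cutoff set by the earlier primary screen, cut at about 15% in these data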;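 note: inhibitors block active-site labeling by the probe so polarization falls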
# A number is an active result; n = inactive; x = no result given. In the library only some 2.3% were active in any assay of this set; here they are far more common.
SMILES,Fam108B counter,PME-1 inh,PAD4 FP inh,RBBP9 inh,PRMT1 FP inh,GSTO1 inh,PAD4 FP conf
COc1ccc(C2=CC(c3ccc(OC)c(OC)c3)NC(=S)N2)cc1 (stereo not drawn),n,n,49.0,n,n,n,55.7
O=C(O)c1cccc(S(=O)(=O)Nc2ccc3oc(=O)sc3c2)c1,n,n,36,n,85,n,n
CCN1C=C(Cc2ccc(F)cc2)C2=C(C1)C(c1ccc(F)cc1)C(C#N)=C(N)O2 (stereo not drawn),n,n,24,n,n,n,n
CC(C)Oc1ccc(C(=O)Nc2nc3ccccc3[nH]2)cc1,n,n,n,x,n,n,x
O=C(Nc1ccc(Nc2ccccc2)cc1)c1ccccc1,n,n,46.5,x,n,n,n
CCC(COC)Oc1cc(NCc2ccccc2)c2ncn(C(C)C)c2c1 (stereo not drawn),x,n,24,x,n,x,n
COc1ccccc1N1C(=O)c2ccc(C(=O)Nc3ccc(F)cc3)cc2C1=O,n,n,n,x,n,n,x
O=C(O)CSc1c2ccccc2cc2ccccc12,n,n,23,x,31,n,20
C=CCN1C=C2C(=O)C(C)(OC(=O)CCC(=O)OC)C(=O)C=C2C=C1C1CC1 (stereo not drawn),n,n,17,x,n,37,n
c1ccc(-c2cc3nc(NCc4ccc5c(c4)OCO5)ccn3n2)cc1,x,x,x,x,n,x,x
O=C(NC1CCCCC1)N1CCN(c2ccc([N+](=O)[O-])cc2)CC1,n,n,n,x,n,n,x
CC1=NN(c2ccc(C(=O)O)c(N)c2)C(=O)C1,n,n,24.7,n,n,63.0,16.6
COc1cccc(/C=N/NC(=S)Nc2cccc(S(=O)(=O)N(C)C)c2)c1,n,n,n,n,n,n,x
CCOC(=O)N1CCN(S(=O)(=O)N2CCCC(C(=O)NCc3ccccc3Cl)C2)CC1 (stereo not drawn),n,n,n,x,n,n,x
O=C(NC1CCCCC1)C(c1cccs1)N(CCCN1CCOCC1)C(=O)c1ccc(-c2ccccc2)[nH]1 (stereo not drawn),n,n,63.3,n,n,n,n
O=C(CCNS(=O)(=O)c1cccc(C(F)(F)F)c1)NCc1ccco1,x,x,27,x,n,x,n
CC1(OC(=O)C2CCCC2)C(=O)C=C2C=C(C3CC3)OC=C2C1=O (stereo not drawn),n,n,n,x,x,n,x
Cc1ccc(C2(C)NC(=O)N(CC(=O)NC(=O)NC(C)(C)C)C2=O)cc1 (stereo not drawn),n,n,15.8,x,n,n,n
O=c1c2ccccc2nc(/C=C/c2cccnc2)n1CCc1ccccc1,n,n,n,n,n,n,x
CCOC(=O)C1=C(C)N=c2s/c(=C\c3ccc(OCC(=O)O)c(OC)c3)c(=O)n2C1c1ccc(OC)cc1 (stereo not drawn),n,n,15,x,32,n,n
O=C1CCn2c1c(O)c1ccccc1c2=O,x,x,x,x,n,x,x
Cc1ccc(Nc2c([N+](=O)[O-])ccc3nonc23)c(C)c1,n,n,n,x,n,n,x
Cc1cccc2c1NC(C)CC2C (stereo not drawn),n,n,15.4,n,n,n,n
Cc1ccc(NC(=O)c2ccc3c(c2)OCCO3)nc1,n,n,16,x,n,n,n
COc1cc(OC)c(OC)cc1/C=N/NC(=O)c1ccc2nc[nH]c2c1,n,n,16.5,n,n,n,n
SMILES,Fam108B counter,PME-1 inh,PAD4 FP inh,RBBP9 inh,PRMT1 FP inh,GSTO1 inh,PAD4 FP conf
Cn1c(SCC(=O)N/N=C/C=C/c2ccco2)nc2ccccc21,n,n,52,n,24,n,n
COCCCn1ccc(O)c(Cc2ccc(F)cc2)c1=O,n,n,n,n,n,n,x
Cc1csc(NC(=O)C2CC(=O)N(Cc3ccco3)C2)n1 (stereo not drawn),n,n,n,n,n,n,x
CCn1c(CSc2nnc(-c3ccoc3C)n2C)nc2cc(S(=O)(=O)N(C)C)ccc21,n,n,32,n,n,n,n
CC1CC(C)CN(S(=O)(=O)c2ccc(NC(=O)C3CC(=O)N(Cc4ccccc4)C3)cc2)C1 (stereo not drawn),n,n,n,x,n,n,x
O=C(NCc1ccccn1)C1Nc2ccc(C(F)(F)F)cc2C2C=CCC12 (stereo not drawn),n,n,n,x,n,n,x
